Measurements: ChEMBL document CHEMBL1156623, “Novel 1,4-benzothiazine derivatives as large conductance Ca2+-activated potassium channel openers” (J Med Chem, 2008)
Activity calls are given as the source filed them. The rule behind the calls is not given here.

Experiments:
[1] = target: Calcium-activated potassium channel subunit alpha-1 (Rattus norvegicus) (UniProt Q62976); assay: Activation of large-conductance calcium-activated potassium channel-mediated vasorelaxation in endothelium-denuded normotensive Wistar rat thoracic aorta assessed as potassium chloride-induced contractile tension relative to NS-1619; assay type: tissue-based
[2] = target: Calcium-activated potassium channel subunit alpha-1 (Rattus norvegicus) (UniProt Q62976); assay: Activation of large-conductance calcium-activated potassium channel-mediated vasorelaxation in endothelium-denuded normotensive Wistar rat thoracic aorta assessed as potassium chloride-induced contraction in presence of tetraethylammonium chloride; assay type: tissue-based
Summary of the method: (§1)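 Male Wistar rats (250-350 g); endothelium-denuded thoracic aortic rings in Tyrode at 37 °C, gassed 95% O2/5% CO2, isometric tension. Denudation checked with ACh 10 µM on KCl 20 mM contraction. After KCl 20 mM contraction, IbTX 100 nM or TEA 10 mM added, then cumulative 3-fold increasing compound concentrations, max 10 µM; DMSO stock diluted in water. Efficacy as % of KCl tone; pIC50; mean ± SE, 5-10 experiments.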

[3] = target: Calcium-activated potassium channel subunit alpha-1 (Rattus norvegicus, UniProt Q62976); assay: (§2) Activation of large-conductance calcium-activated potassium channel-mediated vasorelaxation in endothelium-denuded normotensive Wistar rat thoracic aorta assessed as potassium chloride-induced contractile tension
Summary of the method: (§3)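 Male Wistar rats (250-350 g); thoracic aortic rings, endothelium removed (confirmed by ACh 10 µM lack of relaxation), in Tyrode at 37 °C gassed 95% O2/5% CO2, isometric tension, 60 min equilibration. After stable KCl 20 mM contraction, 3-fold increasing cumulative concentrations added, up to 10 µM. Efficacy as % of KCl tone; pIC50 from half-reduction; mean ± SE of 5-10 experiments.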

[4] = target: Calcium-activated potassium channel subunit alpha-1 (Rattus norvegicus) (UniProt Q62976); assay: Activation of large-conductance calcium-activated potassium channel-mediated vasorelaxation in endothelium-denuded normotensive Wistar rat thoracic aorta assessed as potassium chloride-induced contraction in presence of iberiotoxin; summary of the method: as §1
[5] = target: Calcium-activated potassium channel subunit alpha-1 (Rattus norvegicus) (UniProt Q62976); assay: as §2; parameters: scale not given: the % may be the effect or the level left; summary of the method: as §3

Calcium-activated potassium channel subunit alpha-1, sequence (Q62976 whole entry): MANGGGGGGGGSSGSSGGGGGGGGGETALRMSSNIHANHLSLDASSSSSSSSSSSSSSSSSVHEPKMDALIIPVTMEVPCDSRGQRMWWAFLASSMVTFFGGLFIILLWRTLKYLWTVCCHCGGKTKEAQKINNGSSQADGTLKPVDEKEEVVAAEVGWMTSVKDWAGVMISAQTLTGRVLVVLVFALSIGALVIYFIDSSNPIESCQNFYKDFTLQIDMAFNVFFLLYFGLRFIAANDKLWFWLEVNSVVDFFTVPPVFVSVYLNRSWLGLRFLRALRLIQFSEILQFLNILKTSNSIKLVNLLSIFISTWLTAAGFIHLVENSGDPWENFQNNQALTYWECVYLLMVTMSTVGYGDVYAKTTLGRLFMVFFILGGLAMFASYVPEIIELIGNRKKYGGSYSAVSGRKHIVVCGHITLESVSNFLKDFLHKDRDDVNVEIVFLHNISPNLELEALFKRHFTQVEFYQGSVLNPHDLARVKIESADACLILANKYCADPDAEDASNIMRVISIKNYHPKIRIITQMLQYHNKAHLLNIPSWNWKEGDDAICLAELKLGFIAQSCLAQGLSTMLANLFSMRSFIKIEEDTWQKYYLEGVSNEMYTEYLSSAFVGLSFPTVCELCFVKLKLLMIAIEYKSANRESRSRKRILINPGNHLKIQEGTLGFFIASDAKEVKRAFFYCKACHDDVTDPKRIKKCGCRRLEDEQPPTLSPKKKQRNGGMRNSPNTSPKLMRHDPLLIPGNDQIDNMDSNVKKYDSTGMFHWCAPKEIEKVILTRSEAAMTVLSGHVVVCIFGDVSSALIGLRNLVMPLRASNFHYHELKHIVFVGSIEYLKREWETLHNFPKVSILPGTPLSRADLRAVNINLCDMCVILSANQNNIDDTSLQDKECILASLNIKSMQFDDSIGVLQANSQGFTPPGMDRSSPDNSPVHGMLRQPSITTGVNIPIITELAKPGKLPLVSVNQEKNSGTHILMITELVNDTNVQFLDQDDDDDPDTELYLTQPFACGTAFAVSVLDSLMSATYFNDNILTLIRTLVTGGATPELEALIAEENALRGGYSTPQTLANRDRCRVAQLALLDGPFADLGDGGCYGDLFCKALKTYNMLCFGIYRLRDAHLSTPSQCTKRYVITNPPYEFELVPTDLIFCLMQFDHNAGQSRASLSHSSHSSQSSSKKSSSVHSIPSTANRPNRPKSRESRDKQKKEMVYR
Calcium-activated potassium channel subunit alpha-1 (Rattus norvegicus), sequence (Q62976 whole entry): as above

Row | SMILES | Emax [1] [%] | Activity [2] | IC50 [3] [µM] | Activity [4] | Activity [5] [%]
1 | COc1ccc(Br)cc1C1Sc2ccc(C(F)(F)F)cc2NC1=O (centres undefined) | 77 | inactive | 0.0398 | inactive | 
2 | COc1ccc(Br)cc1C1Sc2ccccc2NC1=O (centres undefined) | 100 |  | 15.8 |  | 
3 | O=C1Nc2cc(C(F)(F)F)ccc2SC1c1ccccc1 (centres undefined) | 39 |  |  |  | < 50
4 | COc1ccc(Br)cc1C1CNc2cc(C(F)(F)F)ccc2S1 (centres undefined) | < 25 |  |  |  | < 50
5 | COc1ccc(Br)cc1C1C(=O)Nc2cc(C(F)(F)F)ccc2[S+]1[O-] (centres undefined) | 34 |  |  |  | < 50
6 | COc1ccccc1C1CNc2cc(C(F)(F)F)ccc2S1 (centres undefined) | 100 |  | 22.4 |  | 
7 | COc1c(Br)cc(Br)cc1C1Sc2ccc(C(F)(F)F)cc2NC1=O (centres undefined) | 75 |  | 50.1 |  | 
8 | COc1ccc(Br)cc1C1Sc2ccc(C(F)(F)F)cc2NC1=S (centres undefined) | 26 |  |  |  | < 50
9 | O=C1Nc2cc(C(F)(F)F)ccc2SC1c1cc(Cl)ccc1O (centres undefined) |  |  |  |  | < 50
10 | O=C1Nc2cc(C(F)(F)F)ccc2SC1c1cc(Br)ccc1O (centres undefined) | 44 |  |  |  | < 50
11 | COc1ccc(Br)cc1C1Sc2ccc(C(F)(F)F)cc2N(C)C1=O (centres undefined) | 67 | inactive | 0.617 |  | 
12 | O=c1[nH]c2cc(C(F)(F)F)ccc2n1-c1cc(C(F)(F)F)ccc1O |  |  | 5.01 |  | 
13 | O=C1Nc2ccccc2SC1c1ccccc1 (centres undefined) | 42 |  |  |  | < 50
14 | COc1ccc(Br)cc1[C@@H](O)[C@H]1Sc2ccc(C(F)(F)F)cc2NC1=O (relative stereo) | 70 |  | 6.31 |  | 
